Two compounds from ChEMBL document CHEMBL5705907 (BMC Rheumatol, 2018) can be followed below.

Assay [1] deals with AMP-activated protein kinase, AMPK. As to the kind of experiment: Inhibition of AMPK (unknown origin) by TR-FRET assay. Type of assay: protein-complex assay, Homo sapiens.
The test system of assay [2] is Rattus norvegicus. As to the kind of experiment: Antiarthritic activity in adjuvant-induced arthritis Lewis rat model assessed as improvement in bone erosion at 3 to 10 mg/kg, po administered for 10 days and measured on day 17 by microCT-scanning analysis. Particulars: dose 3-10 mg/kg, time 17.0 day.
In assay [3] the test system is Rattus norvegicus. As to the kind of experiment: Antiarthritic activity in adjuvant-induced arthritis Lewis rat model assessed as bone destruction by measuring reduction in bone volume at 1 mg/kg, po administered for 10 days and measured on day 17 by microCT-scanning analysis. Particulars: time 17 day. The format is functional. Also noted: scale not given: the % may be the effect or the level left. The method, boiled down:
(§1)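 Rats dosed by oral gavage twice daily (BID) with vehicle or drug for 10 days (Day 7–Day 17 post immunization). On Day 17, rats exsanguinated by cardiac puncture under isoflurane; left rear paw scanned by μCT. Bone volume and density determined in a 360 μm vertical section encompassing the tarsal region. Each group compared with vehicle by Dunnett's multiple comparison test.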

For assay [4], the target named is Cyclin-dependent kinase 11B (Homo sapiens, UniProt P21127). As to the kind of experiment: Inhibition of CDK11 (unknown origin) by TR-FRET assay.
Chain of Cyclin-dependent kinase 11B (P21127 whole entry): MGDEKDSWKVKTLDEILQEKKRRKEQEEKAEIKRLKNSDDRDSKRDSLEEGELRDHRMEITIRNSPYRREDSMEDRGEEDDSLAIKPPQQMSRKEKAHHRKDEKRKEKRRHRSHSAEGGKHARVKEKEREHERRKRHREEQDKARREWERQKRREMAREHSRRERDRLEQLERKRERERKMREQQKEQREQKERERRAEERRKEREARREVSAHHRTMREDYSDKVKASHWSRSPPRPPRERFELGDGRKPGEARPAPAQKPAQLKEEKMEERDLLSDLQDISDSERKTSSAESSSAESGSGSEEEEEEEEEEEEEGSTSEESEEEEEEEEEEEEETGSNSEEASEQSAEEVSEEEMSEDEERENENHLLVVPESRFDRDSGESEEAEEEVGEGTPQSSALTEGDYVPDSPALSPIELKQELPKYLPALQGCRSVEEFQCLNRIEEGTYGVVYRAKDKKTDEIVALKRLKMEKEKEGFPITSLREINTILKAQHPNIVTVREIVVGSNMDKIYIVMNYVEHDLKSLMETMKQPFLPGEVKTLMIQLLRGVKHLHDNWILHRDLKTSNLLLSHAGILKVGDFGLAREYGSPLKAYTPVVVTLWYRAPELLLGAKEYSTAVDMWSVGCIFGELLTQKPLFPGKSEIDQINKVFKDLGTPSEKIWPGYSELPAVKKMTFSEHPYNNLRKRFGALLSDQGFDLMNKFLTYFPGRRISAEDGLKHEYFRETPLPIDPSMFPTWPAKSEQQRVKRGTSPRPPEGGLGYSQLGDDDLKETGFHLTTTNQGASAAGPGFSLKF
Assay [5] can be described thus: Inhibition of ABL (unknown origin) by TR-FRET assay. Also noted: species or system Homo sapiens. In general terms: Time-resolved FRET reads energy transfer from a long-lived donor to a nearby acceptor.
The subject of assay [6] is Rattus norvegicus. As to the kind of experiment: Antiarthritic activity in adjuvant-induced arthritis Lewis rat model assessed as reduction in paw swelling administered for 10 days and measured on day 17. The format is functional, organism-based. The following applies: time 17.0 day. An outline of the steps: (§2)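 In rats with adjuvant-induced arthritis, vehicle or drug was given by oral gavage BID for 10 days (Day 7–Day 17 after immunization). Paw swelling was measured by water-displacement plethysmography every other day up to Day 17. Treatment groups were compared with vehicle by Dunnett's multiple comparison test.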

The subject of assay [7] is Rattus norvegicus. As to the kind of experiment: Antiarthritic activity in adjuvant-induced arthritis Lewis rat model assessed as bone destruction by measuring reduction in bone volume at 3 mg/kg, po administered for 10 days and measured on day 17 by microCT-scanning analysis. The following applies: time 17 day. Also noted: scale not given: the % may be the effect or the level left. The format is functional. The method, boiled down: (§3)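 Lewis rats with adjuvant-induced arthritis were given vehicle or drug by oral gavage twice daily for 10 days (Day 7–Day 17 post immunization). On Day 17 they were exsanguinated by cardiac puncture under isoflurane. Left rear paws were μCT-scanned, and bone volume and density were determined in a 360 μm vertical section through the tarsal region. Groups were compared with vehicle by Dunnett's test.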

Assay [8] deals with Rattus norvegicus. As to the kind of experiment: Antiarthritic activity in adjuvant-induced arthritis Lewis rat model assessed as bone destruction by measuring reduction in bone volume at 0.3 mg/kg, po administered for 10 days and measured on day 17 by microCT-scanning analysis. The format is functional. Also noted: scale not given: the % may be the effect or the level left. Particulars: time 17 day. The method, boiled down: as §1

For assay [9], the system named is Rattus norvegicus. As to the kind of experiment: Antiarthritic activity in adjuvant-induced arthritis Lewis rat model assessed as improvement in bone erosion at 3 to 10 mg/kg, po administered for 10 days and measured on day 17 by microCT-scanning analysis. The format is functional, organism-based. Particulars: dose 3-10 mg/kg, time 17.0 day.
Assay [10] concerns Rattus norvegicus. As to the kind of experiment: Antiarthritic activity in adjuvant-induced arthritis Lewis rat model assessed as reduction in paw swelling at 5 to 10 mg/kg, po administered for 10 days and measured on day 17. The following applies: dose 5-10 mg/kg, time 17 day. Also noted: scale not given: the % may be the effect or the level left. Type of assay: functional. An outline of the steps:
as §2

Assay [11] deals with Rattus norvegicus. As to the kind of experiment: Antiarthritic activity in adjuvant-induced arthritis Lewis rat model assessed as improvement in cartilage damage at 3 to 10 mg/kg, po administered for 10 days and measured on day 17 by microCT-scanning analysis. The following applies: dose 3-10 mg/kg, time 17.0 day. Type of assay: functional, organism-based.
The test system of assay [12] is Rattus norvegicus. As to the kind of experiment: Antiarthritic activity in adjuvant-induced arthritis Lewis rat model assessed as bone destruction by measuring reduction in bone volume at 10 mg/kg, po administered for 10 days and measured on day 17 by microCT-scanning analysis. Type of assay: functional. Also noted: scale not given: the % may be the effect or the level left. The following applies: time 17 day. The method, boiled down:
as §1

For assay [13], the system named is Rattus norvegicus. As to the kind of experiment: Antiarthritic activity in adjuvant-induced arthritis po dosed Lewis rat model assessed as bone destruction by measuring reduction in bone volume administered for 10 days and measured on day 17 by microCT-scanning analysis. The format is functional, organism-based. Particulars: dose 0.1-10 mg/kg, time 17.0 day. The method, boiled down:
as §3

In assay [14] the test system is Rattus norvegicus. As to the kind of experiment: Antiarthritic activity in adjuvant-induced arthritis Lewis rat model assessed as improvement in synovial hypertrophy at 3 to 10 mg/kg, po administered for 10 days and measured on day 17 by microCT-scanning analysis. Type of assay: functional, organism-based. The following applies: dose 3-10 mg/kg, time 17.0 day.
Assay [15] concerns Rattus norvegicus. As to the kind of experiment: Antiarthritic activity in adjuvant-induced arthritis Lewis rat model assessed as improvement in synovial hypertrophy at 3 to 10 mg/kg, po administered for 10 days and measured on day 17 by microCT-scanning analysis. Particulars: dose 3-10 mg/kg, time 17.0 day.
The subject of assay [16] is Rattus norvegicus. As to the kind of experiment: Antiarthritic activity in adjuvant-induced arthritis Lewis rat model assessed as bone destruction by measuring reduction in bone volume at 0.1 mg/kg, po administered for 10 days and measured on day 17 by microCT-scanning analysis. Also noted: scale not given: the % may be the effect or the level left. Type of assay: functional. The following applies: time 17 day. The method, boiled down:
as §3

The next assay concerns Blood. As to the kind of experiment: Ex-vivo inhibition of JAK1 in human blood assessed as reduction in IL-6-induced STAT3 phosphorylation at 36 mg/kg, po measured after 12 hrs. The format is functional, organism-based. An outline of the steps: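 Blood was drawn into sodium heparin tubes at 0, 1, 6 and 12 h after an oral dose. It was stimulated with recombinant human IL-6 (400 ng/ml) for 10 min at 37°C and surface-stained for CD14/CD3 on ice. Samples were lysed/fixed, frozen at −70°C, permeabilized, and stained for pSTAT3 for flow cytometry. Percent inhibition used geometric means of induced minus baseline pSTAT relative to pre-dose.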

The subject of assay [17] is Rattus norvegicus. As to the kind of experiment: Antiarthritic activity in adjuvant-induced arthritis Lewis rat model assessed as improvement in cartilage damage at 3 to 10 mg/kg, po administered for 10 days and measured on day 17 by microCT-scanning analysis. Particulars: dose 3-10 mg/kg, time 17.0 day.
The subject of assay [18] is Rattus norvegicus. As to the kind of experiment: Antiarthritic activity in adjuvant-induced arthritis Lewis rat model at 3 to 10 mg/kg, po administered for 10 days and measured on day 17 by microCT-scanning analysis. The format is functional, organism-based. Particulars: dose 3-10 mg/kg, time 17.0 day. An outline of the steps: as §3

Active and inactive are the calls of the source. The rule behind the calls is not given here.

Broadly, the IC50 is the point on the concentration scale where inhibition reaches its midpoint. Turning to `CC[C@@H]1CN(C(=O)NCC(F)(F)F)C[C@@H]1c1cnc2cnc3[nH]ccc3n12` [UPADACITINIB], the IC50 is more than 4.5 µM in assay [1], more than 10 µM in [4] and more than 10 µM in assay [5]. In addition, the outcome with Rattus norvegicus [2], with Rattus norvegicus [6], in the assay with Rattus norvegicus [9], in the assay on Rattus norvegicus [11], in the assay with Rattus norvegicus [14] and in the assay on Rattus norvegicus [15] was Active. Further, the outcome with Rattus norvegicus [17] was Active. The Activity in the assay on Rattus norvegicus [3] was 63%; with Rattus norvegicus [7] it was 96%; in the assay with Rattus norvegicus [8] it was 16%; in the assay with Rattus norvegicus [10], more than 60%; with Rattus norvegicus [12], 89%; in the assay on Rattus norvegicus [13] it was “Dose-Dependent Effect”. For the same compound, the Activity in the assay with Rattus norvegicus [16] came to 26%. Also, the inhibition entry in the assay with Blood was “Active”.
Take `C[C@@H]1CCN(C(=O)CC#N)C[C@@H]1N(C)c1ncnc2[nH]ccc12` [TOFACITINIB]: the Activity in the assay with Rattus norvegicus [10] was more than 60%. For the same compound, the outcome in the assay with Rattus norvegicus [18] was Active.
